Active and inactive are the calls of the source.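 Rule for the calls, unless noted: active = NADPH fluorescence slope more negative than the mean of all samples by about 3 SD, 99.7% confidence; inactive = the rest.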
Key:
[1] = inhibitors of TNFa-induced NFkB p65 translocation, primary screen, imaging, HUVEC, MLSMR starter and 10KST1 sets (AID 438;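 active = inhibition above 20% together with a positive visual image hit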;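 note: compound added about 3h40 before a 20 min TNFalpha stimulation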;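 for inhibition: signal is the nuclear over cytoplasmic p65 intensity ratio per well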); conditions: HUVEC TNFa-induced p65 nuclear translocation; cell count: measured here: nuclei count (cytotoxicity indicator), at 2.08 µM; inhibition: at 2 µM, stronger effect = higher value, 0% TNFa-plus-vehicle, 100% no-TNFa wells
[2] = inhibitors of E-selectin induction by TNFa, primary screen, imaging, HUVEC, immunofluorescence, MLSMR starter and 10KST1 sets (AID 487;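 active = visually confirmed hit in the image check and inhibition above 20%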;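 for inhibition: signal is fraction of cell area covered by stained E-selectin grains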;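 for nuclei count: 100% = median nuclei count of all wells on the same plate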); conditions: HUVEC TNFalpha-induced E-selectin immunofluorescence imaging, at 2 µM; inhibition: stronger effect = higher value; nuclei count: measured here: cell number, toxicity
[3] = DUSP6 inhibitors restoring Erk phosphorylation by chemical complementation, primary imaging in DUSP6-transfected HeLa (AID 609;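 active = compounds giving at least 50% inhibition in the cell-based MKP-3 phosphatase rescue imaging test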;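 for inhibition: phospho-Erk level distribution per well compared with pooled transfected vehicle control wells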); conditions: HeLa MKP-3 transfected, phospho-Erk imaging KS statistic, at 10 µM, cells stimulated with TPA for 15 min
[4] = target: Dual specificity protein phosphatase 6 (Homo sapiens) (UniProt Q16828); experiment: as above; conditions: HeLa MKP-3 transfected, phospho-Erk imaging KS statistic; at 10 µM; stronger effect = higher value; cells stimulated with TPA for 15 min
Dual specificity protein phosphatase 6 (Homo sapiens), sequence (Q16828 whole entry, looked up): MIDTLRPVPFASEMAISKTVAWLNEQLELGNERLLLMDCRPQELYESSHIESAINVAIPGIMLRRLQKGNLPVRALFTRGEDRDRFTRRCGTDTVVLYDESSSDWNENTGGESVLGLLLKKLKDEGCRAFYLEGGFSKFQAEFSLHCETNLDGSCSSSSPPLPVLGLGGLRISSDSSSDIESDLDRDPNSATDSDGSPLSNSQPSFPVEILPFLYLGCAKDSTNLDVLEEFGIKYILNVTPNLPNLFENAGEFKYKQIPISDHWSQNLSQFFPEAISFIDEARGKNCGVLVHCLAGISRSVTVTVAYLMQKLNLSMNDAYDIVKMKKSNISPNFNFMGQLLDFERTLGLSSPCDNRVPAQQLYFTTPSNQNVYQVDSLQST

[5] = target: Voltage-gated potassium channel subunit beta-2 (Rattus norvegicus) (UniProt P62483); experiment: KvBeta enzyme negative modulators, primary screen, biochemical, NADPH fluorescence (AID 622;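 active = fluorescence slope higher than the sample average by over 3 SD, cut at about -0.22 in these data, passing the limit was not always enough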;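 note: slope of raw intensity against log time taken from 70 to 1610 s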); conditions: recombinant KvBeta, 4-cyanobenzaldehyde reduction, at 10 µM, stronger effect = higher value
Voltage-gated potassium channel subunit beta-2 (Rattus norvegicus), sequence (P62483 whole entry, looked up): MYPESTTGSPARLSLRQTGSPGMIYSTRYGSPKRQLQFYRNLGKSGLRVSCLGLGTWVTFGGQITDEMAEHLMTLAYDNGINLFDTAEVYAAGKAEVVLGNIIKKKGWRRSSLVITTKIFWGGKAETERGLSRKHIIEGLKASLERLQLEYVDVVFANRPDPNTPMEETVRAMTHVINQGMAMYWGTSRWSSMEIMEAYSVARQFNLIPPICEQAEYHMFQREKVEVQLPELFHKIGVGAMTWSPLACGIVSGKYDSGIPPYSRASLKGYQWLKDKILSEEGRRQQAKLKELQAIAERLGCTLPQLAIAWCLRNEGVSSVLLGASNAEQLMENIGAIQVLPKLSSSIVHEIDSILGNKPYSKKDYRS

[6] = target: Voltage-gated potassium channel subunit beta-2 (Rattus norvegicus) (UniProt P62483); experiment: KvBeta positive modulators, primary screen, biochemical, NADPH fluorescence (AID 623); conditions: Recombinant KvBeta, NADPH fluorescence decrease slope, 10 min; at 10 µM; stronger effect = lower value;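 note: fluorescence intensity change per second fitted from 20 to 320 s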
[7] = target: Muscarinic acetylcholine receptor M4 (Homo sapiens) (UniProt P08173); experiment: compounds altering M4/GIRK thallium flux, either direction, primary screen, M4 allosteric agonist project, cell-based, HEK293 M4/GIRK, BTC-AM (AID 625;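 active = fluorescence slope after compound addition differing from the mean of all tested samples at 99.7% confidence, mostly higher but some lower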;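 note: thallium influx through GIRK channels coupled to M4 in HEK293 cells with BTC-AM dye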); conditions: at 10 µM, actives lie on both sides
Muscarinic acetylcholine receptor M4 (Homo sapiens), sequence (P08173 whole entry, looked up): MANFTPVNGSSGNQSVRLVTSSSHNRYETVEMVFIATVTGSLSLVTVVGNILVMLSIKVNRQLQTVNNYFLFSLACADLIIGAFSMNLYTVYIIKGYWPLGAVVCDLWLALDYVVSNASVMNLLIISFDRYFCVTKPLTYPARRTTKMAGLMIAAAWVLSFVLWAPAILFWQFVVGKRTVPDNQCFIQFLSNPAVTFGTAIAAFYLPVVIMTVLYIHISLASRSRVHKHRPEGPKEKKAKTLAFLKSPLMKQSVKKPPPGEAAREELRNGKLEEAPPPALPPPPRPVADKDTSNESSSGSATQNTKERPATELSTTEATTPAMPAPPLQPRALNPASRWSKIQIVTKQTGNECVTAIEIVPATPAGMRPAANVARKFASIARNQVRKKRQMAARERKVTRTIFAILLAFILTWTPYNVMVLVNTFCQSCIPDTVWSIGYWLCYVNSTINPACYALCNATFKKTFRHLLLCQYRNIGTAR
Procedure, shortened: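 Assay system: HEK293 cells with M4 receptor and GIRK channels / Controls: carbachol and DMSO controls / Schedule: 1 h dye loading, 2 min kinetic read / Technique: kinetic fluorescence with BTC-AM dye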

[8] = inhibitors of larval lipid processing in zebrafish, primary screen, whole organism, PED6 fluorescence, gall bladder and intestine (AID 686;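 active = a full or partial loss of lipid-probe fluorescence in the fish gall bladder, intestine or both, judged by eye; inactive = no fluorescence loss, or compound toxic to the fish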;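 note: larvae 5 to 7 days old with five fish per well; signal comes from phospholipase A2 cleavage of quenched PED6 carried via bile; overnight exposure to compound and PED6 before scoring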); conditions: Zebrafish larvae PED6 lipid processing, fluorescence scoring; screened at 20 µM (by protocol)
Procedure, shortened: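 Doses: 20 µM single dose. Test system: live zebrafish larvae aged 5-7 days, whole organism. Quantity: five larvae per well. Measured by: By-eye fluorescence microscopy. Reagent: ingested quenched lipid PED6 at 100 nM. Read-out: visual per-well fluorescence inhibition score. Times: overnight exposure of larvae to compound plus PED6.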

[9] = inhibitors of Chlamydomonas gravitaxis, primary screen, whole organism, Chlamydomonas reinhardtii, WT vs cilia-less mutant, absorbance, 96-well (AID 463189;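 active = inhibition at or above 50% relative to wild type and mutant plate controls; inactive = inhibition below 50%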;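 note: 0% = wild type cc124 cells in DMSO and 100% = ciliumless bld1 mutant cells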); conditions: OD600 absorbance, 2 days, at 10 µM, stronger effect = higher value
[10] = measured here: cell density z-score
[11] = measured here: nuclear c-Myc green intensity z-score
[12] = measured here: nuclear pErk red intensity z-score, stronger effect = higher value

SMILES	cell count [1]	inhibition [1]	inhibition [2]	nuclei count [2] [%]	z-score [3, 10]	z-score [3, 11]	z-score [3, 12]	inhibition [4]	fluorescence slope [5]	NADPH fluorescence slope [6]	fluorescence slope [7]	outcome [8]	inhibition [9]
COCc1[nH]nc2c1C(c1sccc1C)C(C#N)=C(N)O2 (centres undefined)	569	-7.1% (inactive)	-22.2% (inactive)	170	1.09	-0.767	0.181	8.31% (inactive)	-0.488 (inactive)	-2.8e-05 (inactive)	0.00573 (inactive)	inactive	0.653% (inactive)
Cn1cccc1/C=N/n1cnnc1	561	0.9% (inactive)	-164% (inactive)	130	0.378	-0.4	-0.934	-4.59% (inactive)	-0.452 (inactive)	-0.000125 (inactive)	0.0051 (inactive)	inactive	-1.85% (inactive)
Cc1cc(=O)oc2cc(OCC(=O)NCc3cccnc3)ccc12	618	9% (inactive)	-1.6% (inactive)	105	-0.419	-0.48	0.0246	-3.95% (inactive)	-0.428 (inactive)	-5e-05 (inactive)	0.00447 (inactive)	inactive	-0.087% (inactive)
Cc1sc(-n2c(C)ccc2C)c(C#N)c1C	411	-2% (inactive)	-11.7% (inactive)	144	-1.09	-0.0847	1.07	7.73% (inactive)	-0.505 (inactive)	-9.6e-05 (inactive)	0.00469 (inactive)	inactive	-3.1% (inactive)
CC(C)CN1C(=O)c2ccc(C(=O)Nc3ccccn3)cc2C1=O	669	-5.4% (inactive)	50% (inactive)	136	-1.42	1.32	-0.345	-11.4% (inactive)	-0.495 (inactive)	-4.7e-05 (inactive)	0.00831 (inactive)	inactive	-7.05% (inactive)
CN1C(=O)C2(c3ccccc31)C1CCCC=C1C(C#N)=C(N)C2(C#N)C#N (centres undefined)	391	-7% (inactive)	-160% (inactive)	143	-0.865	0.905	-0.897	29.4% (inactive)	-0.472 (inactive)	-1.9e-05 (inactive)	0.00434 (inactive)	inactive	4.14% (inactive)
COc1ccc(CSc2nnc3n(C)c(=O)c4c5c(sc4n23)CCCC5)cc1	563	-1.3% (inactive)	-140% (inactive)	184	0.888	-0.948	-1.27	17.8% (inactive)	-0.41 (inactive)	-1.6e-05 (inactive)	0.00522 (inactive)	inactive	1.97% (inactive)
CC1(C)Cc2nc(NCCN3CCOCC3)c(C#N)cc2CO1	586	-8.3% (inactive)	-133% (inactive)	149	0.143	0.853	0.307	-0.233% (inactive)	-0.486 (inactive)	-8.5e-05 (inactive)	0.00414 (inactive)	inactive	-7.98% (inactive)
Cn1c(N)c(C#N)c2c(c1=S)CSC(C)(C)C2	571	-20% (inactive)	-64.2% (inactive)	144	0.44	-1.23	-1.03	25.8% (inactive)	-0.446 (inactive)	-6.4e-06 (inactive)	0.00454 (inactive)	inactive	9.9% (inactive)
C(=N\n1cnnc1)/c1ccccn1	607	3.2% (inactive)	-109% (inactive)	127	0.675	3.12	-0.143	9.42% (inactive)	-0.442 (inactive)	-0.000114 (inactive)	0.00562 (inactive)	inactive	16.5% (inactive)
CC(C)NCc1c(O)c(Br)cc2oc3c(c12)CCCC3	533	9.9% (inactive)	-3.5% (inactive)	99.8	0.0675	-0.158	-0.115	-7.67% (inactive)	-0.517 (inactive)	-1.1e-05 (inactive)	0.00361 (inactive)	inactive	53.2% (active)
Cc1ccc(N(CN2C(=O)C3CC=CCC3C2=O)C(=O)c2ccco2)cc1Cl (centres undefined)	419	-4.5% (inactive)	32.8% (inactive)	102	0.823	-0.172	0.302	-7.28% (inactive)	-0.453 (inactive)	-1.3e-05 (inactive)	0.00483 (inactive)	inactive	30.1% (inactive)
O=C(O)CCc1nn2cc(-c3ccccc3)nc2[nH]c1=O	580	3% (inactive)	-147% (inactive)	170	0.555	-0.659	-0.476	-7.93% (inactive)	-0.00517 (active)	2.1e-06 (inactive)	0.00553 (inactive)	inactive	-5.8% (inactive)

Reference: PubChem BioAssay
